In ChEMBL document CHEMBL3856268 (J Med Chem, 2016):
Active and inactive are the calls of the source. The rule behind the calls is not given here.

What was measured:
[1] = target: T1, NAD-dependent protein deacetylase sirtuin-1 (Homo sapiens) (UniProt Q96EB6); assay: Activation of 25 nM N-terminal His6-tagged recombinant human SIRT1 expressed in Escherichia coli at 100 uM using RHKK(Ac)W-NH2 as substrate after 1 hr in presence of 0.01% TX-100 by UV detection-based HPLC method
T1 sequence (whole entry): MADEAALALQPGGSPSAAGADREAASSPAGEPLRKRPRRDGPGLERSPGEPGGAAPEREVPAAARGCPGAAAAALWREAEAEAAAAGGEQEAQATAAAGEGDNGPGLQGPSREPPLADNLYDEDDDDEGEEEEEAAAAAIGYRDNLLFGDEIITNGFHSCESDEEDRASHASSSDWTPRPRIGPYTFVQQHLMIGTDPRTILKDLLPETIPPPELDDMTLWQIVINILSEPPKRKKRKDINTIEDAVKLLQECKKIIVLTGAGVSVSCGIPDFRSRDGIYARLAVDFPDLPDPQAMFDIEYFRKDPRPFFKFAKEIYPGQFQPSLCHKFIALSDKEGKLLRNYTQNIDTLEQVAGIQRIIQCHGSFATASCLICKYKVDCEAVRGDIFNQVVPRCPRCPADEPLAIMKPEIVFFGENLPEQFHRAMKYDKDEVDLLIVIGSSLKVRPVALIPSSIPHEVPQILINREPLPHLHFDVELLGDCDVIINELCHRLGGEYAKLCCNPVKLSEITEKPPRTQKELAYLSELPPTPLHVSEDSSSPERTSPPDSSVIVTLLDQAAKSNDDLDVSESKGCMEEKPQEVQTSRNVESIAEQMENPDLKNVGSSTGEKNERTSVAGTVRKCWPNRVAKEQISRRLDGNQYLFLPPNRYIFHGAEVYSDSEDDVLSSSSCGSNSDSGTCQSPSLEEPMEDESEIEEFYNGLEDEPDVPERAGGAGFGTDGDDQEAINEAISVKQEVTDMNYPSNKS

[2] = target: T1, NAD-dependent protein deacetylase sirtuin-1 (Homo sapiens); assay: Activation of 50 nM N-terminal His6-tagged recombinant human SIRT1 expressed in Escherichia coli at low micromolar concentration using RHKK(Ac)W-NH2 as substrate after 30 mins in presence of 0.01% TX-100 by UV detection-based HPLC method relative to control
Method in brief: (§1)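 SIRT1 (Sigma stock ~6 μM, 10% glycerol, no BSA) freshly diluted in 50 mM Tris-HCl/Tris pH 8.0. Mixture: 200 μM NAD+, 100 μM RHKK(Ac)W-NH2, 1% DMSO, optional additive (Triton X-100 0.01% v:v; BSA 1 mg/mL). Reaction started by enzyme without preincubation, run at 37 °C with conversion kept at 1–10% (30 min at 50 nM, 1 h at 25 nM, 5–10 min at 250 nM). Read-out: C18 HPLC, UV 220 nm, percent conversion from peak areas.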

[3] = Drug aggregation in deuterated phosphate buffer assessed as diffusion coefficient at 100 uM by DOSY NMR method; format: physicochemical
Method in brief: (§2)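 DOSY at 600 MHz in deuterated phosphate buffer (50 mM, pH 8.0), using stimulated echo with bipolar gradient pulses and spoil gradients. 32 F1 increments of 32 scans, relaxation delay 1 s, acquisition 0.68 s, Δ 50 ms, δ 2.2 ms, 8192 points, 6009 Hz width. Diffusion coefficients taken from residual resonances of the compound.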

[4] = target: T1, NAD-dependent protein deacetylase sirtuin-1 (Homo sapiens); assay: Activation of 25 nM N-terminal His6-tagged recombinant human SIRT1 expressed in Escherichia coli at 100 uM using RHKK(Ac)W-NH2 as substrate after 1 hr in presence of 0.01% Tween 20 by UV detection-based HPLC method
Method in brief: (§3)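 Same SIRT1 HPLC deacetylation assay: 50 mM Tris-HCl/Tris pH 8.0, 200 μM NAD+, 100 μM RHKK(Ac)W-NH2, 1% DMSO. Started by enzyme addition, 37 °C. Deacetylated product separated by C18 HPLC, detected at 220 nm, and conversion computed from peak areas.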

[5] = Drug aggregation in deuterated phosphate buffer assessed as diffusion coefficient at 1 mM by DOSY NMR method; format: physicochemical; conditions: 1000 µM
Method in brief: as §2

[6] = Drug aggregation in deuterated phosphate buffer assessed as diffusion coefficient at 100 uM in presence of 1.5 uM bovine serum albumin by DOSY NMR method; format: physicochemical
Method in brief: as §2

[7] = target: T1, NAD-dependent protein deacetylase sirtuin-1 (Homo sapiens); assay: Inhibition of 25 nM N-terminal His6-tagged recombinant human SIRT1 expressed in Escherichia coli at 100 uM using RHKK(Ac)W-NH2 as substrate after 1 hr by UV detection-based HPLC method relative to control
Method in brief: as §1

[8] = target: T1, NAD-dependent protein deacetylase sirtuin-1 (Homo sapiens); assay: Activation of 8 nM N-terminal His6-tagged recombinant human SIRT1 expressed in Escherichia coli at 100 uM using RHKK(Ac)W-NH2 as substrate in presence of 0.01% TX-100 by UV detection-based HPLC method relative to control
Method in brief: as §3

[9] = target: T1, NAD-dependent protein deacetylase sirtuin-1 (Homo sapiens); assay: Inhibition of 50 nM N-terminal His6-tagged recombinant human SIRT1 expressed in Escherichia coli at 100 uM using RHKK(Ac)W-NH2 as substrate after 30 mins by UV detection-based HPLC method
Method in brief: as §1

[10] = target: T1, NAD-dependent protein deacetylase sirtuin-1 (Homo sapiens); assay: Activation of 50 nM N-terminal His6-tagged recombinant human SIRT1 expressed in Escherichia coli at 100 uM using RHKK(Ac)W-NH2 as substrate after 30 mins in presence of 0.01% TX-100 by UV detection-based HPLC method relative to control
Method in brief: as §1

[11] = Drug aggregation in deuterated phosphate buffer assessed as diffusion coefficient at 100 uM in presence of 0.01% TX-100 by DOSY NMR method; format: physicochemical
Method in brief: as §2

[12] = Drug aggregation in deuterated phosphate buffer assessed as diffusion coefficient at 100 uM in presence of 0.001% TX-100 by DOSY NMR method; format: physicochemical
Method in brief: as §2

[13] = target: T1, NAD-dependent protein deacetylase sirtuin-1 (Homo sapiens); assay: Activation of 25 nM N-terminal His6-tagged recombinant human SIRT1 expressed in Escherichia coli at 100 uM using RHKK(Ac)W-NH2 as substrate after 1 hr in presence of 0.01% TX-100 by UV detection-based HPLC method relative to control
Method in brief: as §1

[14] = target: T1, NAD-dependent protein deacetylase sirtuin-1 (Homo sapiens); assay: Inhibition of 8 nM N-terminal His6-tagged recombinant human SIRT1 expressed in Escherichia coli assessed as remaining activity at 100 uM using RHKK(Ac)W-NH2 as substrate by UV detection-based HPLC method relative to control
Method in brief: as §3

[15] = target: T1, NAD-dependent protein deacetylase sirtuin-1 (Homo sapiens); assay: Binding affinity to 25 to 100 nM N-terminal His6-tagged recombinant human SIRT1 expressed in Escherichia coli at 100 uM by 1H NMR method
[16] = target: T1, NAD-dependent protein deacetylase sirtuin-1 (Homo sapiens); conditions: 1 uM
[17] = target: T1, NAD-dependent protein deacetylase sirtuin-1 (Homo sapiens); conditions: 1 uM; remark: listed apart in the source
[18] = target: T1, NAD-dependent protein deacetylase sirtuin-1 (Homo sapiens); conditions: 1 uM; remark: listed apart in the source
[19] = target: T2, NAD-dependent protein deacetylase sirtuin-1 (Homo sapiens, UniProt Q96EB6); assay: Inhibition of human recombinant GST-fused SIRT1 expressed in Escherichia coli DH5-alpha using [3H]acetic acid labeled MPSDKTIGG as substrate after overnight incubation by liquid scintillation counting method
T2 sequence (Q96EB6 whole entry): T1 sequence (whole entry)

[20] = target: T3, NAD-dependent protein deacetylase sirtuin-2 (Homo sapiens, UniProt Q8IXJ6); assay: Inhibition of human recombinant GST-fused SIRT2 expressed in Escherichia coli DH5-alpha using [3H]acetic acid labeled MPSDKTIGG as substrate after overnight incubation by liquid scintillation counting method
T3 sequence (Q8IXJ6 whole entry): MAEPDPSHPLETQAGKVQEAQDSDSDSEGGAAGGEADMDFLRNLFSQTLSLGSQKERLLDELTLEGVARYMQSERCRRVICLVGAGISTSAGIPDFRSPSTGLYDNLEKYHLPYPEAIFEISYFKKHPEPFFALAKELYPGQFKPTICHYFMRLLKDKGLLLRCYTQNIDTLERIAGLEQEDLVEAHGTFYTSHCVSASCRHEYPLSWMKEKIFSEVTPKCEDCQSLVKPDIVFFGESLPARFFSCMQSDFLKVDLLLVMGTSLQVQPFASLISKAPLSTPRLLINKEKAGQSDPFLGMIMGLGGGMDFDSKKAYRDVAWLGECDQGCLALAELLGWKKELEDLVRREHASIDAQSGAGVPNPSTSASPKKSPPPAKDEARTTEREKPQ

CC(C)=CCC[C@]1(C)[C@@H](CC=C(C)C)C[C@]2(CC=C(C)C)C(=O)[C@@]1(CC=C(C)C)C(=O)C(C(=O)c1ccc(O)c(O)c1)=C2O [GUTTIFERONE A]
Activity [1]: Active
Activity [2]: Active
D [3]: 2.706 ×10⁻¹⁰ m2/s
Activity [4]: Active
D [5]: 2.246 ×10⁻¹⁰ m2/s
D [6]: 1.61 ×10⁻¹⁰ m2/s
inhibition [7]: 90%
Activity [8]: 158%
inhibition [9]: Active
fold change (FC) [10]: 2
D [11]: 1.808 ×10⁻¹⁰ m2/s
D [12]: 2.298 ×10⁻¹⁰ m2/s
fold change (FC) [13]: 2
Activity [14]: 1%
Activity [15]: Active

CC(C)=CCC[C@]1(C)[C@@H](CC=C(C)C)C[C@@]2(CC=C(C)C)C(=O)[C@]1(C(=O)C(C)C)C(=O)C(CC=C(C)C)=C2OCC(=O)O
inhibition [9]: Active
Activity [10]: Active
Activity [13]: Active

CC1=CCC(C(=O)/N=C2\CC=C(S(=O)(=O)O)c3cc(S(=O)(=O)O)cc(S(=O)(=O)O)c32)=C/C1=N/C(=O)C1=CC=C/C(=N\C(=O)/N=C2\C=CC=C(C(=O)/N=C3/CC(C(=O)/N=C4\CC=C(S(=O)(=O)O)c5cc(S(=O)(=O)O)cc(S(=O)(=O)O)c54)=CC=C3C)C2)C1
inhibition [16]: Active
inhibition [17]: Active
inhibition [18]: Active

CC(C)=CCC[C@]1(C)[C@@H](CC=C(C)C)C[C@]2(CC=C(C)C)C(=O)C(CC=C(C)C)=C(O)[C@@]1(C(=O)C(C)C)C2=O
inhibition [9]: Active
Activity [10]: Active

CC(C)=CCC/C(C)=C/C[C@@H]1C[C@]2(CC=C(C)C)C(=O)[C@@](CC=C(C)C)(C(=O)C(C(=O)c3ccc(O)c(O)c3)=C2O)[C@@]1(C)CCC=C(C)C [OBLONGIFOLIN C]
IC50 [19]: 9 µM
IC50 [20]: 22 µM
